We go through 95 compounds from ChEMBL document CHEMBL4513216, “Probing the Open Global Health Chemical Diversity Library for Multistage-Active Starting Points for Next-Generation Antimalarials” (ACS Infect Dis, 2020).

SMILES strings stand for the structures.

The data set is described as follows: Toxicity liver stage against HepG2, at 10uM. The format is cell-based. Also on record: test concentration 10 uM, cell line HepG2-A16-CD81EGFP. Particulars: human, HepG2-A16-CD81EGFP cells; read-out: INHIBITION
The method in brief: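 Uninfected HepG2-A16-CD81EGFP cells, 3 × 10^3 per well, 1536-well, plated on prespotted compound at 10 μM final, parasite-free screening media added to match infected plates; puromycin 10 μM positive, DMSO 0.5% negative; run in parallel with 48 h PbLuc assay at 37 °C, 5% CO2; viability by CellTiter-Glo luminescence, normalized to controls.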
In the case of `CCCN(C)S(=O)(=O)N1CCCC1c1ccco1` (stereo not given), the cytotoxicity at 10 µM was -8.72%.

Consider `N#CC1(C(=O)N2C[C@H](Nc3ncccn3)[C@@H](C3CC3)C2)CCOCC1`, for which the cytotoxicity at 10 µM was determined as 5.44%.

As to `N#Cc1c(C2CCOC2)cc(-c2ccc(N3CCCCC3)cc2)nc1N` (stereo not given), the cytotoxicity at 10 µM was -8.78%.

As to `CCN(C(c1cccnc1)c1cc(C)cc(C)c1)S(C)(=O)=O` (stereo not given), the cytotoxicity at 10 µM amounted to 2.88%.

As for `COc1ccccc1N1CC(NC(=O)Cn2cc(C(C)C)nn2)CC1=O` (stereo not given), the cytotoxicity at 10 µM was determined as 11.5%.

Take `Cc1ccsc1CN1CCc2nc3ccsc3c(=O)n2CC1`: the cytotoxicity at 10 µM was 8.52%.

Turning to `CS(=O)(=O)NC[C@@H]1OC[C@H]2CN(C(=O)c3ccc[nH]3)CC[C@H]21`, the cytotoxicity at 10 µM is 0.253%.

For the compound `CCOCCCNC(=O)Cc1cccc(F)c1`, the cytotoxicity at 10 µM worked out at 12.1%.

For the compound `CN(CC(=O)N(C)C1CCCCC1)Cc1nc2c(cnn2C)c(=O)[nH]1`, the cytotoxicity at 10 µM stood at 9.12%.

Take `Cc1cc(C(=O)NC2CCCN(c3ccccc3)C2=O)on1` (stereo not given): the cytotoxicity at 10 µM was found to be 24.7%.

On to `COc1ccc(C(=O)C2CCCN(Cc3cccc(F)c3)C2)c(OC)c1` (stereo not given), for which the cytotoxicity at 10 µM amounted to 6.4%.

For the compound `CS(=O)(=O)NC[C@]12COC[C@H]1CN(C(=O)C1CCSCC1)C2`, the cytotoxicity at 10 µM was -112%.

In the case of `Cc1nc(C)n(CC2CCCN2Cc2cn3ccccc3n2)n1` (stereo not given), the cytotoxicity at 10 µM is -3.05%.

`Cc1nc(CO[C@H]2CN(C(=O)c3ccc[nH]3)[C@@H]3COC[C@H]23)cs1`: the cytotoxicity at 10 µM was -110%.

As for `O=C(NCCn1cccn1)Nc1cc(C(=O)N2CCOCC2)ccc1Cl`, the cytotoxicity at 10 µM is -46.6%.

In the case of `Cc1ccnc(N2CCN(C[C@]3(O)CCCN4CCCC[C@@H]43)CC2)c1`, the cytotoxicity at 10 µM was determined as 3.78%.

`CN(C)CCNC(=O)c1nc2c(s1)CCCN2C(=O)C1CC1`: the cytotoxicity at 10 µM is -108%.

Turning to `CC(=O)c1cccc(NC(=O)NCCc2nnc[nH]2)c1`, the cytotoxicity at 10 µM is -39.1%.

In the case of `COc1ccc(-c2ccc(C(=O)NS(C)(=O)=O)c(F)c2)c(F)c1`, the cytotoxicity at 10 µM was 0.512%.

On to `CC(C1CC1)N(CC(=O)NCC(F)(F)F)C1CC1` (stereo not given), for which the cytotoxicity at 10 µM is -4.42%.

On to `COc1ccc(-c2cc(N)ccn2)c(OC)c1OC`, for which the cytotoxicity at 10 µM amounted to 11.4%.

Turning to `CC(C)CNC(=O)N1C[C@H]2CC[C@@]3(N=C(c4ccccc4)NC3=O)[C@H]2C1`, the cytotoxicity at 10 µM was -5.82%.

For `OC1(CNCc2noc(Cc3ccccc3)n2)CNCCOC1` (stereo not given), the cytotoxicity at 10 µM is 9.34%.

Regarding `Cc1cccc(C(=O)N2C[C@@H]3CCN(C(C)C)C[C@@H]3C2)c1`, the cytotoxicity at 10 µM was -2.16%.

With `COc1ccc(CCC(=O)N(C)Cc2c(C)nn(C)c2C)cc1`, the cytotoxicity at 10 µM was -0.734%.

Consider `CC(=O)NCc1ccc(C(=O)N2CCCCC2Cn2cccn2)o1` (stereo not given), for which the cytotoxicity at 10 µM was -4.22%.

`CN1CCC2(CC1)CN(C(=O)c1onc3ccccc13)CCCN2C`: the cytotoxicity at 10 µM is 8.31%.

Take `c1cnc2[nH]c(C3CCNCC3)c(CN3CCOCC3)c2c1`: the cytotoxicity at 10 µM amounted to 1.82%.

With `C[C@@H]1CN(Cc2cn(C)nc2-c2ccccc2F)C[C@H](C)O1`, the cytotoxicity at 10 µM was -1.43%.

For `CC(C)COC(C)C(=O)NCCNC(=O)C(C)C` (stereo not given), the cytotoxicity at 10 µM was -15.2%.

For `Cc1nc(CNc2cccc(Cl)c2Cl)cs1`, the cytotoxicity at 10 µM came out at 11.4%.

In the case of `CCOc1cccc2c1OCC(=O)N(c1ccc(N(C)C)cc1)C2`, the cytotoxicity at 10 µM is 4.28%.

For the compound `Cc1cc(C)n(NC(=O)c2cccc3c2OCC3)c(=O)c1`, the cytotoxicity at 10 µM is 1.91%.

In the case of `O=S(=O)(NCCc1nc(-c2cccnc2)n[nH]1)NCc1ccccc1`, the cytotoxicity at 10 µM worked out at 7.02%.

Consider `COc1ccc(CN(C)CC(=O)Nc2ccc3[nH]c(=O)[nH]c3c2)cc1F`, for which the cytotoxicity at 10 µM was found to be 5.97%.

Take `Cc1cc(C)n(-c2cncc(NCCNS(C)(=O)=O)n2)n1`: the cytotoxicity at 10 µM was -3.98%.

For the compound `O=C(c1ccoc1)N1CC[C@@H]2[C@@H](CC1)OCCN2c1cccnc1`, the cytotoxicity at 10 µM amounted to 11.1%.

In the case of `Cc1ocnc1CNC(=O)Nc1ccc(N2CCOC(C)C2)cc1` (stereo not given), the cytotoxicity at 10 µM was -2.8%.

On to `CCOc1ccccc1CNC(=O)N1CCC(Cc2cnn(C)c2)C1` (stereo not given), for which the cytotoxicity at 10 µM is -7.3%.

Regarding `Cc1c(C(C)NC(=O)C2CCCCC2)cnn1C` (stereo not given), the cytotoxicity at 10 µM was -4.79%.

On to `Cc1noc([C@]23COC[C@H]2CN(C(=O)COC2CCCC2)C3)n1`, for which the cytotoxicity at 10 µM is -104%.

In the case of `CC(C(=O)NCCc1cccs1)N1CCC(n2ccnc2)CC1` (stereo not given), the cytotoxicity at 10 µM was -16%.

With `O=C(NC1CC1)c1nc2c(o1)CN(c1ncccn1)C2`, the cytotoxicity at 10 µM turned out to be 0.718%.

Consider `CCc1cnc(CN(C)C2CCN(CC(=O)Nc3cc(C)on3)C2)o1` (stereo not given), for which the cytotoxicity at 10 µM came out at 0.2%.

`CC(C)C(=O)NC1CCCN(C(=O)c2cc3ccccc3cc2O)C1` (stereo not given): the cytotoxicity at 10 µM is -4.14%.

Consider `O=c1c2c[nH]c(N3CCOCC3)nc-2cn1-c1ccc2c(c1)OCO2`, for which the cytotoxicity at 10 µM is -13.1%.

As for `Cn1ccc2c(NC(=O)Cn3ncc4c(c3=O)CCCCC4)cccc21`, the cytotoxicity at 10 µM was determined as 3.89%.

In the case of `COCC(=O)N1CCN(C(=O)NC(C)C)CC2(CC(=O)N(C)C2)C1` (stereo not given), the cytotoxicity at 10 µM worked out at 1.76%.

With `Cc1nc(CN2C[C@@H]3CN(C(=O)c4ccnnc4)C[C@@H]3C2=O)cs1`, the cytotoxicity at 10 µM was -7.41%.

On to `CCN1CCN(c2ccc(F)cc2C(C)NCc2ccncc2)CC1` (stereo not given), for which the cytotoxicity at 10 µM was -1.4%.

On to `O=C(c1cnc(C2CC2)s1)N1CCCC(n2cccn2)C1` (stereo not given), for which the cytotoxicity at 10 µM was -13.9%.

As for `c1ccc(COC[C@]23COC[C@H]2CN(c2ncccn2)C3)nc1`, the cytotoxicity at 10 µM was determined as 2.14%.

Turning to `Cn1c(=O)oc2cc(Nc3ncc(C#N)cc3Cl)ccc21`, the cytotoxicity at 10 µM was found to be 4.93%.

Turning to `Cc1ncsc1C(=O)NCc1ccnc(N2CCN(C)CC2)c1`, the cytotoxicity at 10 µM is -6.92%.

Regarding `Cc1noc(C)c1CNC(=O)c1ccc(NC2CC2)nc1`, the cytotoxicity at 10 µM was -3.91%.

On to `CC(Cn1cncn1)NC(=O)Nc1ccc(F)cc1OCC1CC1` (stereo not given), for which the cytotoxicity at 10 µM was 4.34%.

For the compound `N#CCCN(CC1CCCO1)C(=O)c1ccc2nonc2c1` (stereo not given), the cytotoxicity at 10 µM is 1.35%.

For the compound `Cc1ccccc1C1CCN(CCn2cc(-c3nccs3)nn2)C1` (stereo not given), the cytotoxicity at 10 µM was -1.29%.

As for `CN(CCS(=O)(=O)c1cc(Cl)ccc1Cl)CC(=O)Nc1cccc(F)c1`, the cytotoxicity at 10 µM amounted to 13.9%.

With `COc1cccc([C@@H](C)n2ccnc2-c2cc3n(n2)CCNC3)c1`, the cytotoxicity at 10 µM is 3.09%.

Consider `Cc1nc(CN2CCN(Cc3ccoc3)Cc3cccnc32)cs1`, for which the cytotoxicity at 10 µM is -5.25%.

As to `Cc1ccc(NC(=O)N(CCO)CCO)c(OCc2ccccc2)c1`, the cytotoxicity at 10 µM is 18.4%.

Take `COc1ccc(CNCc2c(C)nn(C)c2N2CCOCC2)cc1`: the cytotoxicity at 10 µM was -1.32%.

Turning to `O=C(c1ccc[nH]1)N1CCCC2(CCN(c3ccsc3)C2=O)C1` (stereo not given), the cytotoxicity at 10 µM is -0.449%.

With `CC(C)Nc1nc2c(s1)C(=O)CN(C(=O)NCCc1ccccc1)C2`, the cytotoxicity at 10 µM was -5.55%.

Consider `CNC(=O)NC(=O)CN(Cc1ccc(C#N)cc1)Cc1cccc(F)c1`, for which the cytotoxicity at 10 µM came out at 5.51%.

Turning to `CCc1nnc(CN(CC)C(=O)C2CC(=O)N(C3CC3)C2)o1` (stereo not given), the cytotoxicity at 10 µM is -0.143%.

Turning to `Cn1cccc1CN(C(=O)Cc1cccs1)C1CC1`, the cytotoxicity at 10 µM was determined as 7.53%.

As to `Cc1cc(C2CCCN2Cc2nnc(-c3ccco3)o2)on1` (stereo not given), the cytotoxicity at 10 µM was 8.92%.

As to `COCC1COCCC12CCN(C(=O)CCOc1ccccc1)CC2` (stereo not given), the cytotoxicity at 10 µM is -18.7%.

Take `O=C(CCN1CCCO1)N1CC[C@@H](CNC(=O)N2CCCC2)[C@H](O)C1`: the cytotoxicity at 10 µM was 0.275%.

Turning to `O=c1occ(CN2CCCCCC2)c(O)c1CN1CCCCCC1`, the cytotoxicity at 10 µM was -8.1%.

With `Cc1nc(C2CCCN(c3ncc(Br)cn3)C2)no1` (stereo not given), the cytotoxicity at 10 µM was -0.598%.

For the compound `CN1CCC(CCNC(=O)c2ccc(N(C)S(C)(=O)=O)cc2Cl)CC1`, the cytotoxicity at 10 µM was -10.1%.

Consider `CCS(=O)(=O)N1CCN(Cc2cccnc2)c2nc(C)ccc2C1`, for which the cytotoxicity at 10 µM was -70.3%.

As to `CN(Cc1cccc(F)c1)S(=O)(=O)N1CCOCC1`, the cytotoxicity at 10 µM was -1.97%.

As for `CC(C(=O)NCc1ccc(-n2cncn2)nc1)S(C)(=O)=O` (stereo not given), the cytotoxicity at 10 µM is 7.41%.

For the compound `Fc1ccc(CN2CCc3ncnc(C4CCOC4)c3CC2)cc1` (stereo not given), the cytotoxicity at 10 µM turned out to be 12.3%.

With `CCCS(=O)(=O)N1Cc2nccn2CC(CN2CCCC2)C1` (stereo not given), the cytotoxicity at 10 µM was -131%.

Turning to `CN(CC(=O)NC(C)(C)C)Cc1nc(-c2ccccc2)c[nH]1`, the cytotoxicity at 10 µM was -2.23%.

As for `FC(F)(F)c1ccc2[nH]c([C@H]3CCNC3)nc2c1`, the cytotoxicity at 10 µM was determined as 2.91%.

On to `COCC(=O)N1CCN(c2ccc(C(=O)OC)cc2)CC1C` (stereo not given), for which the cytotoxicity at 10 µM is -14.2%.

As to `Cc1nc(CN2CCN(C(C)c3nc(C(C)C)no3)CC2)oc1C` (stereo not given), the cytotoxicity at 10 µM is -9.16%.

In the case of `O=C1C(Sc2nnnn2C2CC2)CCN1c1ccccc1F` (stereo not given), the cytotoxicity at 10 µM turned out to be 4.05%.

On to `COc1ccc(C(C)NCc2cscn2)cc1Cn1cccn1` (stereo not given), for which the cytotoxicity at 10 µM is 3.01%.

As to `CCCn1ccnc1SCC(=O)NC(Cc1ccccc1)C(C)=O` (stereo not given), the cytotoxicity at 10 µM was -9.58%.

In the case of `COCCCNC(=O)c1cn(C(C)C)cc2c(=O)[nH]nc1-2`, the cytotoxicity at 10 µM is -4.45%.

Take `Cc1nc(C)n(CC2CCCN2Cc2ccccn2)n1` (stereo not given): the cytotoxicity at 10 µM was -0.186%.

Turning to `CCCn1cc(-c2cc(-c3ccoc3)c(C#N)c(N)n2)c(C)n1`, the cytotoxicity at 10 µM worked out at 5.48%.

On to `CN(C)S(=O)(=O)NCC1(c2ccccc2Br)CC1`, for which the cytotoxicity at 10 µM turned out to be 1.94%.

Turning to `CN(C(=O)CNc1ccc(C#N)cc1)C1CCN(c2ccccn2)CC1`, the cytotoxicity at 10 µM was 18.7%.

On to `Cc1c(Cl)cccc1S(=O)(=O)N1CCC(S(=O)(=O)c2nncn2C)CC1`, for which the cytotoxicity at 10 µM is 1.06%.

Turning to `O=C1CC[C@@H]2[C@@H](CCN2Cc2ccncc2)N1c1ccccc1`, the cytotoxicity at 10 µM was -1.88%.

On to `Cc1c[nH]nc1C1CCN(C(=O)C2CCCC2)C1` (stereo not given), for which the cytotoxicity at 10 µM came out at 0.631%.

Turning to `Cc1nc(C(=O)N(CC(=O)N(C)C)CC(F)(F)F)c2ccccn12`, the cytotoxicity at 10 µM was -16.4%.
